Laboratory results from article PMC8009840 (Bioorganic chemistry, 2021).

What was measured:
KOR [1] = target: KOR (Mus musculus, UniProt P33534); test: Competitive radioligand binding assay, KOR; design: species or system mice; details: for Selectivity δ/κ: Ki ratio DOR/KOR; for Selectivity μ/κ: Ki ratio MOR/KOR
Summary of the method: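 Competition binding on membranes (30 μg protein) from CHO cells expressing mouse KOR or MOR, or human DOR. [3H]diprenorphine labels KOR and DOR, and [3H]naloxone labels MOR. Varied test compound in TME buffer (50 mM Tris, 3 mM MgCl2, 0.2 mM EGTA, pH 7.4), 1.5 h, 30 °C, then filtration. Nonspecific binding: 5 μM U50,488 (KOR), DAMGO (MOR), SNC80 (DOR). IC50 by nonlinear regression, converted to Ki by Cheng-Prusoff; selectivity as Ki ratios.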

human KOR = human KOR (Homo sapiens, UniProt P41145); test: [35S]-GTPγS functional assay, KOR-expressed CHO cell membranes; format: biochemical; details: for EC50: read-out: KOR [35S]-GTPγS binding EC50, mean ± SEM, at least three experiments; for KOR [35S]-GTPγS binding % Emax of U50,488H: relative to full agonist U50,488H (5 μM)
Summary of the method: (§1)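 CHO membranes (10 μg protein) incubated 1 h at 30 °C with varied test compound, GDP (15 μM) and 80 pM [35S]GTPγS; nonspecific binding with 10 μM unlabelled GTPγS. Full agonist at 5 μM for the maximal response: U50,488H (KOR), DAMGO (MOR), DPDPE (DOR). Emax is net-stimulated binding as % of that full-agonist stimulation. Mean ± SEM of at least three experiments.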

rat MOR = rat MOR (Rattus norvegicus, UniProt P33535); test: [35S]-GTPγS functional assay, MOR-expressed CHO cell membranes; format: biochemical; details: for EC50: read-out: MOR [35S]-GTPγS binding EC50, mean ± SEM, at least three experiments; for MOR [35S]-GTPγS binding % Emax of DAMGO: relative to full agonist DAMGO (5 μM)
Summary of the method: as §1

mouse DOR = mouse DOR (Mus musculus, UniProt P32300); test: [35S]-GTPγS functional assay, DOR-expressed CHO cell membranes; format: biochemical; details: for EC50: read-out: DOR [35S]-GTPγS binding EC50, mean ± SEM, at least three experiments; for DOR [35S]-GTPγS binding % Emax of DPDPE: relative to full agonist DPDPE (5 μM)
Summary of the method: as §1

KOR [2] = details: cited from earlier work
MOR = details: read-out: MOR Ki; cited from earlier work

Row | SMILES | Selectivity δ/κ (KOR [1]) | Selectivity μ/κ (KOR [1]) | EC50 (human KOR) [nM] | KOR [35S]-GTPγS binding % Emax of U50,488H (human KOR) [%] | EC50 (rat MOR) [nM] | MOR [35S]-GTPγS binding % Emax of DAMGO (rat MOR) [%] | EC50 (mouse DOR) [nM] | DOR [35S]-GTPγS binding % Emax of DPDPE (mouse DOR) [%] | μ/κ Ki ratio (KOR [2]) | Ki (KOR [2]; read-out: KOR Ki) [nM] | Ki (MOR) [nM]
1 | Cc1cc(C(=O)N[C@@H]2CC[C@@]3(O)[C@H]4Cc5cccc6c5[C@@]3(CCN4CC3CC3)[C@H]2O6)ccn1 [Compound 6d, 17-Cyclopropylmethyl-4,5α-epoxy-14β-hydroxy-6β-{[4′-(2′-methylpyridyl)]carboxamido}morphinan] | 38.0 | 0.41 |  |  |  |  |  |  |  |  | 
2 | N#Cc1cc(C(=O)N[C@@H]2CC[C@@]3(O)[C@H]4Cc5cccc6c5[C@@]3(CCN4CC3CC3)[C@H]2O6)ccn1 [Compound 6c, 17-Cyclopropylmethyl-4,5α-epoxy-14β-hydroxy-6β-{[4′-(2′-cyanopyridyl)]carboxamido}morphinan] | 551 | 9.5 | 92 ± 8.47 | 100.20 ± 2.37 | 338 ± 31.1 | 26.48 ± 3.73 | 1850 ± 152 | 113.90 ± 3.10 |  |  | 
3 | Cl.O=C(N[C@@H]1CC[C@@]2(O)[C@H]3Cc4cccc5c4[C@@]2(CCN3CC2CC2)[C@H]1O5)c1ccnc(Cl)c1 [Compound 6a, 17-Cyclopropylmethyl-4,5α-epoxy-14β-hydroxy-6β-{[4′-(2′-chloropyridyl)]carboxamido}morphinan hydrochloride] | 203 | 1.8 |  |  |  |  |  |  |  |  | 
4 | O=C(N[C@@H]1CC[C@@]2(O)[C@H]3Cc4cccc5c4[C@@]2(CCN3CC2CC2)[C@H]1O5)c1ccnc(Br)c1 [Compound 6b, 17-Cyclopropylmethyl-4,5α-epoxy-14β-hydroxy-6β-{[4′-(2′-bromopyridyl)]carboxamido}morphinan] | 280 | 3.3 | 81.9 ± 9.09 | 99.27 ± 2.79 | 291 ± 42 | 33.62 ± 3.92 | 2680 ± 689 | 145.10 ± 12.31 |  |  | 
5 | CN(C(=O)/C=C/c1ccoc1)[C@@H]1CC[C@@]2(O)[C@H]3Cc4cccc5c4[C@@]2(CCN3CC2CC2)[C@H]1O5 [CT-18] |  |  |  |  |  |  |  |  | 355 | 1.5 | 533
6 | COc1cc(C(=O)N[C@@H]2CC[C@@]3(O)[C@H]4Cc5cccc6c5[C@@]3(CCN4CC3CC3)[C@H]2O6)ccn1 [Compound 6e, 17-Cyclopropylmethyl-4,5α-epoxy-14β-hydroxy-6β-{[4′-(2′-methoxypyridyl)]carboxamido}morphinan] | 67.9 | 0.53 |  |  |  |  |  |  |  |  | 
